Experimental data from different studies.
Compare with care: the assays were run in different laboratories.
Cell line: HCT-116
Observed: cell growth or viability

SMILES | technique | time | setting | IC50
COc1nc(NCc2cn(-c3ccc(NC(=O)c4ccc(Br)cc4)cc3)nn2)nc(OC)n1 | MTT | 72 h | – | 0.0566 µM
COc1ccc(-c2cc(-c3ccc(OC)cc3)c3c(=O)n(C)c(=O)n(C)c3n2)cc1 | MTT | 48 h | – | 11.6 µM
Cc1nc(N(Cc2ccccc2)c2ccc3c(c2)/C(=C/c2ccccc2)C(=O)N3Cc2ccccc2)c2ccccc2n1 (mixture of isomers) | MTT | – | – | 0.98 µM
Cc1ccc(-c2cc(-c3ccc(Cl)cc3)c3c(=O)[nH]c(=O)[nH]c3n2)cc1 | MTT | 48 h | – | 5.44 µM
Cc1nc(NC(=O)N2CCC[C@H]2C(N)=O)sc1-c1ccnc(C(C)(C)C(F)(F)F)c1 | MTT | – | – | 4.34 µM
COc1nc(NCc2cn(-c3ccc(NC(=O)c4ccc(C(F)(F)F)cc4)cc3)nn2)nc(OC)n1 | MTT | 72 h | – | 0.0399 µM
Cc1nc(Nc2ccc3c(c2)/C(=C/c2ccccc2)C(=O)N3C)c2ccccc2n1 | MTT | – | – | 21.4 µM
C=C(F)C(=O)N1CCN(c2nc(OC[C@@H]3CCCN3C)nc3c2CCN(c2cccc4cccc(Cl)c24)C3)C[C@@H]1CC#N | ATP luminescence | – | 3D culture | > 1 µM
COc1nc(NCc2cn(-c3ccc(C(N)=O)cc3)nn2)nc(OC)n1 | MTT | 72 h | – | 0.0797 µM
Cc1nc2ccc(CN(C)c3ccc(C(=O)N[C@@H](CCC(=O)O)C(=O)O)s3)cc2c(=O)[nH]1 | MTT | 48 h | – | 1.07 µM
